From ChEMBL document CHEMBL3588757, “Structure-based design, synthesis and biological testing of piperazine-linked bis-epipodophyllotoxin etoposide analogs” (Bioorg Med Chem, 2015)
Active and inactive are the calls of the source. The rule behind the calls is not given here.

Legend:
K562 = assay: Induction of DNA double strand breaks in human K562 cells assessed as increase in gamma-H2AX level at 25 uM after 4 hrs by chemiluminescence analysis; type: functional, cell-based
How it was run: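 K562 cells (3.4 × 10^5/mL) exposed 4 h at 37 °C to 25 µM drug or DMSO. Lysed in Tris pH 6.7/SDS buffer; 50 µg protein on 14% SDS-PAGE, PVDF blot. Rabbit anti-γH2AX (1:1000, overnight), GAPDH loading control, HRP secondary. Chemiluminescence imaged by CCD.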

LOX IMVI = assay: Cytotoxicity against human LOXIMVI cells assessed as cell growth at 50 uM by SRB assay; type: functional; settings: read-out: Activity
UACC-62 [1] = assay: Cytotoxicity against human UACC62 cells assessed as cell growth at 50 uM by SRB assay; type: functional; settings: read-out: Activity
OVCAR-8 = assay: Cytotoxicity against human OVCAR8 cells assessed as cell growth at 50 uM by SRB assay; type: functional; settings: read-out: Activity
ACHN = assay: Cytotoxicity against human ACHN cells assessed as cell growth at 50 uM by SRB assay; type: functional; settings: read-out: Activity
PC-3 = assay: Cytotoxicity against human PC3 cells assessed as cell growth at 50 uM by SRB assay; type: functional; settings: read-out: Activity
T47D = assay: Cytotoxicity against human T47D cells assessed as cell growth at 50 uM by SRB assay; type: functional; settings: read-out: Activity
MOLT-4 = assay: Cytotoxicity against human MOLT4 cells by SRB assay; type: functional
How it was run: (§1)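 NCI-60 panel screen; 5-dose testing giving GI50 per cell line, plus a single 10 µM one-dose test. Method details not given beyond the NCI screen.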

RPMI-8226 = assay: Cytotoxicity against human RPMI8226 cells by SRB assay; type: functional; how it was run: as §1
U-251 = assay: Cytotoxicity against human U251 cells by SRB assay; type: functional; how it was run: as §1
UACC-62 [2] = assay: Cytotoxicity against human UACC62 cells by SRB assay; type: functional; how it was run: as §1
IGROV-1 = assay: Cytotoxicity against human IGROV1 cells by SRB assay; type: functional; how it was run: as §1
[3] = Cytotoxicity against human NCI-ADR-RES cells by SRB assay; type: functional; how it was run: as §1
[4] = read-out: LC50 (the source's name)
[5] = read-out: pLC50 (the source's name) (converted)

Compound: COc1cc([C@@H]2c3cc4c(cc3[C@@H](NC(=O)CN3CCN(CCCCCCCCCCN5CCN(CC(=O)N[C@@H]6c7cc8c(cc7[C@@H](c7cc(OC)c(O)c(OC)c7)[C@H]7C(=O)OC[C@@H]76)OCO8)CC5)CC3)[C@H]3COC(=O)[C@H]23)OCO4)cc(OC)c1O
- Activity (K562): Active
- growth at 50 µM (LOX IMVI): 3%
- growth at 50 µM (UACC-62 [1]): -30%
- growth at 50 µM (OVCAR-8): -19%
- growth at 50 µM (ACHN): -87%
- growth at 50 µM (PC-3): -51%
- growth at 50 µM (T47D): -40%
- GI50 (MOLT-4; read-out: GI50): 0.185 µM
- CC50 (MOLT-4; [4]): 6.02 µM
- TGI (MOLT-4; read-out: TGI): 1.4 µM
- GI50 (MOLT-4; read-out: pGI50 (converted)): 0.186 µM
- CC50 (MOLT-4; [5]): 6.03 µM
- TGI (MOLT-4; read-out: pTGI (converted)): 1.41 µM
- GI50 (RPMI-8226; read-out: GI50): 0.0163 µM
- CC50 (RPMI-8226; [4]): > 50 µM
- TGI (RPMI-8226; read-out: TGI): 0.369 µM
- GI50 (RPMI-8226; read-out: pGI50 (converted)): 0.0162 µM
- CC50 (RPMI-8226; [5]): > 50.1 µM
- TGI (RPMI-8226; read-out: pTGI (converted)): 0.372 µM
- GI50 (U-251; read-out: GI50): 0.532 µM
- CC50 (U-251; [4]): 23.4 µM
- TGI (U-251; read-out: TGI): 6.27 µM
- GI50 (U-251; read-out: pGI50 (converted)): 0.537 µM
- CC50 (U-251; [5]): 23.4 µM
- TGI (U-251; read-out: pTGI (converted)): 6.31 µM
- GI50 (UACC-62 [2]; read-out: GI50): 7.23 µM
- CC50 (UACC-62 [2]; [4]): > 50 µM
- TGI (UACC-62 [2]; read-out: TGI): 24.1 µM
- GI50 (UACC-62 [2]; read-out: pGI50 (converted)): 7.24 µM
- CC50 (UACC-62 [2]; [5]): > 50.1 µM
- TGI (UACC-62 [2]; read-out: pTGI (converted)): 24 µM
- GI50 (IGROV-1; read-out: GI50): 0.36 µM
- CC50 (IGROV-1; [4]): > 50 µM
- TGI (IGROV-1; read-out: TGI): 7.59 µM
- GI50 (IGROV-1; read-out: pGI50 (converted)): 0.363 µM
- CC50 (IGROV-1; [5]): > 50.1 µM
- TGI (IGROV-1; read-out: pTGI (converted)): 7.59 µM
- GI50 ([3]; read-out: GI50): 6.48 µM
- CC50 [3, 4]: > 50 µM
